{"data": "Measured values of several laboratories", "MAOA": "Amine oxidase [flavin-containing] A (MAOA, Homo sapiens, UniProt P21397)", "Acetylcholinesterase": "Acetylcholinesterase (Bos taurus, UniProt P23795)", "PTPN1": "Tyrosine-protein phosphatase non-receptor type 1 (PTPN1, Homo sapiens, UniProt P18031)", "Integrin alpha-V/beta-3": "Integrin alpha-V/beta-3 (Homo sapiens, UniProt P05106+P06756)", "GSR": "Glutathione reductase, mitochondrial (GSR, Homo sapiens, UniProt P00390)", "LDHA": "L-lactate dehydrogenase A chain (LDHA, Homo sapiens, UniProt P00338)", "note": "Compare with care: the assays were run in different laboratories."}
{"Structure (SMILES)": "C#CCNc1nc(NCCCCC2CCN(Cc3ccccc3)CC2)c(C#N)cc1C#N", "target": "MAOA", "observed": "enzyme activity", "action": "inhibitor", "technique": "fluorescence", "IC50 [µM]": 53.3}
{"Structure (SMILES)": "COc1cc(Nc2ncc(F)c(Nc3ccc4c(n3)NC(=O)C(C)(C)O4)n2)cc(OC)c1OC", "target": "Fatty-acid amide hydrolase 1 (Faah, Rattus norvegicus, UniProt P97612)", "observed": "enzyme activity", "action": "inhibitor", "IC50 [µM]": 1.58}
{"Structure (SMILES)": "O=C1C[C@H](c2ccc(O)cc2)Oc2cc(O)ccc21", "target": "MAOA", "observed": "enzyme activity", "action": "inhibitor", "IC50 [µM]": 9.97}
{"Structure (SMILES)": "CCCc1c(C2CCCCN2CCN2CCOCC2)[nH]c2cc(OC(F)(F)F)ccc12 (centres unmarked)", "target": "Plasma membrane ATPase 1 (PMA1, Saccharomyces cerevisiae, UniProt P05030)", "observed": "ATPase activity", "action": "inhibitor", "IC50 [µM]": 26.9}
{"Structure (SMILES)": "CCCCOc1ccc(C(=O)CCN2CCCCC2)cc1", "target": "Histamine H2 receptor (HRH2, Homo sapiens, UniProt P25021)", "observed": "ligand displacement", "technique": "radioligand", "IC50 [µM]": 3.13}
{"Structure (SMILES)": "CCOP(=O)(OCC)Oc1ccc2c(C)c(Cl)c(=O)oc2c1", "target": "Acetylcholinesterase", "observed": "enzyme activity", "action": "inhibitor", "technique": "Ellman", "IC50 [µM]": 1.04}
{"Structure (SMILES)": "COc1ccc(N2CCN(C(c3cccs3)C(C)NC(=O)C(=O)NCc3ccco3)CC2)cc1 (centres unmarked)", "target": "PTPN1", "observed": "enzyme activity", "action": "inhibitor", "technique": "absorbance", "pH": "pH 7", "IC50 [µM]": 14.4}
{"Structure (SMILES)": "CC[C@H](C)[C@@H]([C@@H](CC(=O)N1CCC[C@H]1[C@H](OC)[C@@H](C)C(=O)N[C@@H](Cc1ccccc1)C(=O)O)OC)N(C)C(=O)[C@@H](NC(=O)[C@H](C(C)C)N(C)C(=O)OCc1ccc(NC(=O)[C@H](C)NC(=O)[C@@H](NC(=O)CCc2cn(CCOCCOCCOCCOCC(=O)NCc3ccc(CN4C(=O)[C@H]5CC(=O)N[C@H](C(=O)O)CC(=O)NCC(=O)N[C@@H](CCCNC(=N)N)C(=O)NC[C@H]4C(=O)N5)cc3)nn2)C(C)C)cc1)C(C)C", "target": "Integrin alpha-V/beta-3", "observed": "ligand displacement", "IC50 [µM]": 0.0439}
{"Structure (SMILES)": "CCC(CC)CSc1ccccc1OC(=O)NC", "target": "Acetylcholinesterase", "observed": "enzyme activity", "action": "inhibitor", "technique": "Ellman", "IC50 [µM]": 5.07}
{"Structure (SMILES)": "CC[C@H](C)[C@@H]([C@@H](CC(=O)N1CCC[C@H]1[C@H](OC)[C@@H](C)C(=O)N[C@@H](Cc1ccccc1)C(=O)O)OC)N(C)C(=O)[C@@H](NC(=O)[C@H](C(C)C)N(C)C(=O)CCc1cn(CCOCCOCCOCCOCC(=O)NCc2ccc(CN3C(=O)[C@H]4CC(=O)N[C@H](C(=O)O)CC(=O)NCC(=O)N[C@@H](CCCNC(=N)N)C(=O)NC[C@H]3C(=O)N4)cc2)nn1)C(C)C", "target": "Integrin alpha-V/beta-3", "observed": "ligand displacement", "IC50 [µM]": 0.0107}
{"Structure (SMILES)": "Nc1ncnc2c1ncn2[C@@H]1O[C@H](COP(=O)(O)OP(=O)(O)OP(=O)(O)O)[C@@H](O)[C@H]1O", "target": "Nucleotide-binding oligomerization domain-containing protein 1 (NOD1, Homo sapiens, UniProt Q9Y239)", "observed": "ligand displacement", "technique": "FP", "IC50 [µM]": "~0.015"}
{"Structure (SMILES)": "c1ccc(CCCN2CCN(CCOC(c3ccccc3)c3ccccc3)CC2)cc1", "target": "GSR", "observed": "enzyme activity", "action": "inhibitor", "technique": "absorbance", "IC50 [µM]": "> 100"}
{"Structure (SMILES)": "NC(Cc1ccc(C(=O)[P-](F)(F)(F)(F)F)cc1)C(=O)O (centres unmarked)", "target": "PTPN1", "observed": "enzyme activity", "action": "inhibitor", "IC50 [µM]": 104}
{"Structure (SMILES)": "NC(=O)c1cccc(-c2cc(OC(=O)NC3CCCCC3)ccc2O)c1", "target": "Monoglyceride lipase (Rattus norvegicus, UniProt Q8R431)", "observed": "enzyme activity", "action": "inhibitor", "IC50 [µM]": "> 100"}
{"Structure (SMILES)": "CC[n+]1c(-c2ccccc2)c2cc(N)ccc2c2ccc(N)cc21", "target": "Acetylcholinesterase", "observed": "enzyme activity", "action": "inhibitor", "technique": "Ellman", "IC50 [µM]": 32.3}
{"Structure (SMILES)": "CNC1CC(c2ccc(Cl)c(Cl)c2)c2ccccc21 (centres unmarked)", "target": "GSR", "observed": "enzyme activity", "action": "inhibitor", "technique": "absorbance", "IC50 [µM]": "> 100"}
{"Structure (SMILES)": "COc1c(O[C@@H]2O[C@H](CO)[C@@H](O)[C@H](O)[C@H]2O[C@@H]2O[C@H](CO)[C@@H](O)[C@H](O)[C@H]2O)cc2oc(-c3ccc(O)cc3)cc(=O)c2c1O", "target": "LDHA", "observed": "enzyme activity", "action": "inhibitor", "pH": "pH 7.4", "IC50 [µM]": "> 500"}
{"Structure (SMILES)": "CNC(=O)C(Cc1ccc(C(F)(F)[P-](F)(F)(F)(F)F)cc1)NC(C)=O (centres unmarked)", "target": "PTPN1", "observed": "enzyme activity", "action": "inhibitor", "IC50 [µM]": 872}
{"Structure (SMILES)": "CC(=O)OC[C@H]1O[C@@H](O[C@H]2[C@H](Oc3cc(O)c4c(=O)cc(-c5ccc(O)c(O)c5)oc4c3)O[C@H](CO)[C@@H](O)[C@@H]2O)[C@H](O)[C@@H](O)[C@@H]1O", "target": "LDHA", "observed": "enzyme activity", "action": "inhibitor", "pH": "pH 7.4", "IC50 [µM]": 445}
{"Structure (SMILES)": "COc1cc2c3cc1Oc1cc(ccc1O)C[C@@H]1c4c(cc(OC)c(O)c4Oc4ccc(cc4)C[C@@H]3N(C)CC2)CC[N+]1(C)C", "target": "Acetylcholinesterase", "observed": "enzyme activity", "action": "inhibitor", "technique": "Ellman", "IC50 [µM]": 54.4}
